Source: PubChem BioAssay
Inconclusive results are not listed.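 Rule for the calls, unless noted: active = growth inhibition above 25% in both replicates, a cutoff set 3 SD above the mean; inconclusive = above 25% in only one replicate; inactive = the rest.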

Columns and labels:
[1] = S. cerevisiae growth inhibition in permissive medium (OD615), pilot counter-assay for S. cerevisiae lifespan shortening project, permissive growth control (AID 705); settings: OD615, 24 h, at 10 µM, stronger effect = higher value
How it was run: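 System: S. cerevisiae with engineered DeaD lifespan system. Medium: SC raffinose/galactose permissive medium. Doses: single compound dose of 10 µM, 0.25% DMSO final. Schedule: 24 h exposure, 30 °C. Measured by: OD615 turbidity read. Read-out: growth inhibition.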

[2] = S. cerevisiae growth inhibition in restrictive medium, OD615, pilot screen, restrictive growth control, yeast lifespan reduction project (AID 706;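 active = growth inhibition above a set limit, 3 SD over mean compound inhibition, in both replicates, cut at about 43% in these data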;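 note: modified DeaD lifespan yeast strain shifted to restrictive glucose medium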); settings: OD615, 48 h, at 10 µM, stronger effect = higher value
How it was run: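 Assay system – genetically modified Saccharomyces cerevisiae, DeaD replicative lifespan assay strain · Medium – CSMM-D glucose medium · Doses – 10 µM compound, 0.25% DMSO · Times – 4 h pre-incubation, 48 h exposure at 30 °C · Signal – optical density at 615 nm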

[3] = doxorubicin toxicity protection in MRP-1 cells – H69AR cells, CellTiter-Glo, duplicate, MRP-1 activator project, pilot screen (AID 807;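 active = viability increase at or above a cutoff of the median across tested compounds plus 3 SD, cut at about 8.5% in these data, passing the limit was not always enough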;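 note: compound pretreatment 18-22 h then 72 h combined with doxorubicin; 0% = doxorubicin alone and 100% = vehicle without doxorubicin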); settings: H69AR viability with doxorubicin, CellTiter-Glo luminescence; at 10 µM; stronger effect = higher value
[4] = viability of HCT116 without oncogenic beta-catenin – human colon tumor cells, pilot screen (AID 823;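 active = cell viability at or below a set limit in both duplicate runs, the limit being the all-compound median minus 4 SD, cut at about 23% in these data, passing the limit was not always enough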;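 note: 0% = wells killed by 20 µM Hyamine and 100% = untreated DMSO cell wells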); settings: HCT116 beta-catenin knockout viability, CellTiter-Glo, 60 h; at 10 µM; stronger effect = lower value
[5] = viability of PTEN-null HCT116 cells – cell-based, HCT116 clonal line, CellTiter-Glo, pilot screen (AID 824;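 active = viability at or below 27.92% in each of two runs, the all-compound median minus 4 SD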;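 note: 0% = 20 µM Hyamine control and 100% = vehicle cell control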); settings: HCT116 PTEN-deleted viability, 60 h, at 10 µM, stronger effect = lower value
[6] = RAM pathway blockade in budding yeast – dse1pr::URA3 reporter, 5-FOA selection, pilot screen (AID 869;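 active = inhibition over a set limit, the all-compound mean plus 3 SD, in both replicate runs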;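 note: 0% = DMSO wells with no growth and 100% = 10 µM 1-NA-PP1 with full growth; RAM network block rescues cells from 5-FOA so hits raise OD615 growth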); settings: S. cerevisiae dse1pr::URA3 5-FOA growth, OD615, 2 d; at 10 µM; stronger effect = higher value; strain carries analog-sensitive mutant Cbk1 kinase
[7] = RAM signaling pathway blockade in yeast – S. cerevisiae, Pdr1DBD-CYC8 efflux-inhibited sensitized strain, primary screen (AID 1298;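 active = RAM network inhibition above 8.4% in each of two replicates, 3 SD over the compound average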;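 note: 0% = DMSO untreated cells without growth and 100% = 10 µM 1-NA-PP1 full growth; higher means more yeast growth rescued from 5-FOA killing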); settings: S. cerevisiae cbk1-as DSE1-URA3 strain, 5-FOA growth OD615, 2 d; at 50 µM; stronger effect = higher value

Cc1ccc(-c2csc(N3CCC(C(N)=O)(N4CCCCC4)CC3)n2)cc1
inactive: growth inhibition [1] 6.21% | growth inhibition [2] -8.75% | viability increase [3] -1.76% | viability [4] 75.5% | viability [5] 75% | inhibition [6] -0.445% | RAM network inhibition [7] 2.58%

Cc1cc(Nc2cc(F)ccc2C)n2nc(C)nc2n1
inactive: growth inhibition [1] -12.4% | growth inhibition [2] -7.35% | viability increase [3] -2.3% | viability [4] 105% | viability [5] 95% | inhibition [6] 1.03% | RAM network inhibition [7] 6.29%

Cn1c(/N=C/c2cccs2)nc2ccccc21
inactive: growth inhibition [1] -8.72% | growth inhibition [2] -5.94% | viability increase [3] -2.39% | viability [4] 93.9% | viability [5] 94.8% | inhibition [6] 2.46% | RAM network inhibition [7] 1.77%

Oc1ccccc1-c1nnc(COc2ccccc2)o1
inactive: growth inhibition [1] -1.18% | growth inhibition [2] 14.6% | viability increase [3] -1.43% | viability [4] 72.2% | viability [5] 75.5% | inhibition [6] 1.24% | RAM network inhibition [7] 5.2%

CCN1CCN(CCNC(=O)CS(=O)(=O)Cc2nc(-c3ccc(C)cc3)oc2C)CC1
inactive: growth inhibition [1] -13.7% | growth inhibition [2] -28.7% | viability increase [3] 0.44% | viability [4] 87.2% | viability [5] 93.7% | inhibition [6] 0.22% | RAM network inhibition [7] 3.16%

O=C(NCc1ccc(Cl)c(Cl)c1)c1ccco1
inactive: growth inhibition [1] -5.02% | growth inhibition [2] -2.23% | viability increase [3] -3.58% | viability [4] 90.8% | viability [5] 84.9% | inhibition [6] 1.23% | RAM network inhibition [7] 3.74%

O=C(Cn1ncc2c(=O)oc3ccccc3c21)NCC1COc2ccccc2O1 (configuration not stated)
inactive: growth inhibition [1] 4.09% | growth inhibition [2] -10.9% | viability increase [3] -1.36% | viability [4] 103% | viability [5] 98.2% | inhibition [6] 2.72% | RAM network inhibition [7] 3.56%

CCOc1ccc(CC(=O)Nc2c(C(N)=O)oc3ccc(Br)cc23)cc1OCC
inactive: growth inhibition [1] -12% | growth inhibition [2] -15.8% | viability increase [3] -5.14% | viability [4] 61% | viability [5] 45% | inhibition [6] 2.49% | RAM network inhibition [7] 0.56%

COCCN1C=C(C(=O)OC)C(c2ccc3c(c2)OCO3)C(C(=O)OC)=C1
inactive: growth inhibition [1] -9.64% | growth inhibition [2] 1.92% | viability increase [3] 2.8% | viability [4] 97.9% | viability [5] 102% | inhibition [6] -0.19% | RAM network inhibition [7] 3.59%

Cc1nn(CCCC(=O)N2CCc3ccccc3C2)c(=O)c2cc3sccc3n12
inactive: growth inhibition [1] -4.89% | growth inhibition [2] -14.2% | viability increase [3] -1.17% | viability [4] 97% | viability [5] 88.1% | inhibition [6] 1.39% | RAM network inhibition [7] 0.42%

O=C(CN1C2=NCCCN2c2ccccc21)c1cccs1
inactive: growth inhibition [1] 1.83% | growth inhibition [2] -10.1% | viability increase [3] -3.27% | viability [4] 95.7% | viability [5] 92.1% | inhibition [6] 0.695% | RAM network inhibition [7] 4.72%

Cc1cccc(Cn2c(CN3CCN(Cc4ccccc4)CC3)nc3c2c(=O)[nH]c(=O)n3C)c1
inactive: growth inhibition [1] -14.3% | growth inhibition [2] -14.1% | viability increase [3] -3.25% | viability [4] 50.4% | viability [5] 48.6% | inhibition [6] 2.25% | RAM network inhibition [7] 1.88%

COC(=O)c1ccsc1NC(=O)c1ccc(Cl)s1
inactive: growth inhibition [1] -17.6% | growth inhibition [2] -27.1% | viability increase [3] -6.51% | viability [4] 94.7% | viability [5] 87.9% | inhibition [6] 3.58% | RAM network inhibition [7] 5.89%

CC(C)c1cc(NC(=O)CSc2nnc(-c3ccccc3F)n2C)on1
inactive: growth inhibition [1] -6.68% | growth inhibition [2] 2.08% | viability increase [3] 0.77% | viability [4] 98% | viability [5] 101% | inhibition [6] 0.705% | RAM network inhibition [7] 3.69%

C=CCn1c(-c2ccc(N)cc2)nc2ccccc21
inactive: growth inhibition [1] -6.82% | growth inhibition [2] 3.25% | viability increase [3] -3.72% | viability [4] 93.3% | viability [5] 80.1% | inhibition [6] 1.5% | RAM network inhibition [7] 1.23%

c1ccc(N2CCOCC2)c(Nc2nc3ccccc3n3cnnc23)c1
inactive: growth inhibition [1] -8.77% | growth inhibition [2] -1.25% | viability increase [3] -2.57% | viability [4] 66.3% | viability [5] 49.1% | inhibition [6] 1.02% | RAM network inhibition [7] 9.05%

CCOc1ccc(C(=O)NCc2ccncc2)cc1OCC
inactive: growth inhibition [1] 8.96% | growth inhibition [2] 7.73% | viability increase [3] -0.92% | viability [4] 92.9% | viability [5] 90% | inhibition [6] 2.33% | RAM network inhibition [7] 0.83%

CCOC(=O)c1ccc(NC(=O)c2nccnc2C(=O)O)cc1
inactive: growth inhibition [1] -4.96% | growth inhibition [2] -2.24% | viability increase [3] -1.42% | viability [4] 98.1% | viability [5] 96.6% | inhibition [6] 1.07% | RAM network inhibition [7] -0.42%

CC(=O)C1=C(C)NC(=O)NC1c1ccccc1 (configuration not stated)
inactive: growth inhibition [1] -7.36% | growth inhibition [2] -18.6% | viability increase [3] -2.61% | viability [4] 87.3% | viability [5] 91.5% | inhibition [6] 1.03% | RAM network inhibition [7] 5.38%

COCCNC(=O)C1c2cc(OC)c(OC)cc2C(=O)N(C)C1c1cccnc1 (configuration not stated)
inactive: growth inhibition [1] -5.99% | growth inhibition [2] -8.46% | viability increase [3] 0.41% | viability [4] 91.3% | viability [5] 92% | inhibition [6] -0.34% | RAM network inhibition [7] 5.06%

COc1ccc(S(=O)(=O)Cc2ccc(C(=O)N3CCN(c4ncccn4)CC3)o2)cc1
inactive: growth inhibition [1] -2.81% | growth inhibition [2] 4.27% | viability increase [3] -2.72% | viability [4] 106% | viability [5] 103% | inhibition [6] 2.58% | RAM network inhibition [7] 2.27%

O=C1C(=O)N(CCO)C(c2ccccc2)/C1=C(\O)c1ccccc1 (configuration not stated)
inactive: growth inhibition [1] -18.6% | growth inhibition [2] -8.67% | viability increase [3] 0.49% | viability [4] 99.7% | viability [5] 101% | inhibition [6] 1.29% | RAM network inhibition [7] 0.42%

CCOC(=O)N1CCC(NC(=O)C2CCCN(Cc3nc(-c4cccc(Cl)c4)oc3C)C2)CC1 (configuration not stated)
inactive: growth inhibition [1] -13.4% | growth inhibition [2] -23.4% | viability increase [3] -5.39% | viability [4] 40.4% | viability [5] 49.5% | inhibition [6] 0.715% | RAM network inhibition [7] 3.95%

COc1ccc(CSc2nnnn2Cc2ccccc2)cc1OC
inactive: growth inhibition [1] 0.115% | growth inhibition [2] 1.64% | viability increase [3] -0.65% | viability [4] 87.3% | viability [5] 84.4% | inhibition [6] 0.785% | RAM network inhibition [7] 1.87%

COc1ccc2cc(CCNC(=O)C3CCCC3)c(=O)[nH]c2c1
inactive: growth inhibition [1] -6.89% | growth inhibition [2] -9.8% | viability increase [3] -0.27% | viability [4] 109% | viability [5] 98.5% | inhibition [6] 1.08% | RAM network inhibition [7] 0.21%

COc1ccc(N=CC2=C(O)CC(C)(C)CC2=O)cc1
inactive: growth inhibition [1] 6.45% | growth inhibition [2] -2.8% | viability increase [3] -3.24% | viability [4] 97.5% | viability [5] 101% | inhibition [6] 0.71% | RAM network inhibition [7] 1.73%

COc1cc(C(c2sc3nc(C)nn3c2O)N2CC(C)OC(C)C2)cc(OC)c1OC (configuration not stated)
inactive: growth inhibition [1] -0.68% | growth inhibition [2] -4.15% | viability increase [3] -2.37% | viability [4] 93.6% | viability [5] 90.1% | inhibition [6] 0.73% | RAM network inhibition [7] 2.94%

C=CCSc1nnc(Cn2c(=O)sc3ccccc32)n1C
inactive: growth inhibition [1] -5.41% | growth inhibition [2] -8.71% | viability increase [3] -0.84% | viability [4] 108% | viability [5] 104% | inhibition [6] -0.685% | RAM network inhibition [7] 0.31%

Cc1ccc2nc(NC(=O)c3ccc(Cl)s3)sc2c1
inactive: growth inhibition [1] -17.2% | growth inhibition [2] -14.8% | viability increase [3] -6.45% | viability [4] 64.5% | viability [5] 63% | inhibition [6] 1.35% | RAM network inhibition [7] 2.06%

COCc1cc(=O)n2[nH]c(-c3cccc(Br)c3)cc2n1
inactive: growth inhibition [1] -25.1% | growth inhibition [2] -16.1% | viability increase [3] -2.23% | viability [4] 92.9% | viability [5] 86.7% | inhibition [6] 0.76% | RAM network inhibition [7] 5.82%

O=C(COc1ccccc1)N1CCN(S(=O)(=O)c2cccs2)CC1
inactive: growth inhibition [1] -4.47% | growth inhibition [2] -11% | viability increase [3] -0.82% | viability [4] 94% | viability [5] 85.3% | inhibition [6] 0.6% | RAM network inhibition [7] 7.83%

CCc1ccc(S(=O)(=O)NCc2cn3c(C)csc3n2)s1
inactive: growth inhibition [1] 0.075% | growth inhibition [2] 5.25% | viability increase [3] -2.89% | viability [4] 102% | viability [5] 94.1% | inhibition [6] 0.37% | RAM network inhibition [7] 2.22%

O=C(NCc1ccc(F)cc1)C1CCC(=O)N1CCc1ccccc1 (configuration not stated)
inactive: growth inhibition [1] -5.54% | growth inhibition [2] 7.93% | viability increase [3] -0.77% | viability [4] 96.4% | viability [5] 93.2% | inhibition [6] 0.22% | RAM network inhibition [7] -1.59%

CC(=O)c1c(N(C)C)ccnc1C(F)(F)F
inactive: growth inhibition [1] -3.09% | growth inhibition [2] 8.03% | viability increase [3] -2.95% | viability [4] 107% | viability [5] 95.4% | inhibition [6] 1.92% | RAM network inhibition [7] 0.62%

COc1ccc(N2CCN(Cc3nc4c(c(=O)[nH]c(=O)n4C)n3Cc3cccc(Cl)c3)CC2)cc1
inactive: growth inhibition [1] -9.21% | growth inhibition [2] -12.3% | viability increase [3] -3.93% | viability [4] 91.6% | viability [5] 77% | inhibition [6] 1.39% | RAM network inhibition [7] 1.83%

Cc1csc2ncc(C(=O)NCc3ccccn3)c(=O)n12
inactive: growth inhibition [1] -10.9% | growth inhibition [2] 3.67% | viability increase [3] -0.65% | viability [4] 100% | viability [5] 96.7% | inhibition [6] 1.58% | RAM network inhibition [7] 1.6%
